Assay results from article PMC8167812 (Cell reports, 2021).

Experiments:
Clr4-SET = Clr4-SET (Schizosaccharomyces pombe, UniProt O60016); experiment: Thermal shift assay, Clr4-SET; type: binding, fission yeast (S. pombe); conditions: without peptide, SYPRO orange, Figure S3C
Method in brief: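 Clr4 SET domain (residues 190–490) was expressed in Rosetta E. coli and purified on Talon resin. Protein at 3 μM was mixed with 150 μM SAM in 50 mM Tris pH 8.0, 1 mM EDTA and 0.5 mM DTT, held 10 min at room temperature then 10 min on ice. SYPRO orange was added and the sample ramped 25–99 °C in 1 °C steps over 75 min. Curves were min–max normalised; samples were run in duplicate.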

TetR-Clr4 at tetO = experiment: ChIP analysis of TetR-Clr4 release from tetO after tetracycline addition; type: cell-based, fission yeast (S. pombe); conditions: tetracycline 10 μM

Clr4-SET, sequence (O60016 190-490): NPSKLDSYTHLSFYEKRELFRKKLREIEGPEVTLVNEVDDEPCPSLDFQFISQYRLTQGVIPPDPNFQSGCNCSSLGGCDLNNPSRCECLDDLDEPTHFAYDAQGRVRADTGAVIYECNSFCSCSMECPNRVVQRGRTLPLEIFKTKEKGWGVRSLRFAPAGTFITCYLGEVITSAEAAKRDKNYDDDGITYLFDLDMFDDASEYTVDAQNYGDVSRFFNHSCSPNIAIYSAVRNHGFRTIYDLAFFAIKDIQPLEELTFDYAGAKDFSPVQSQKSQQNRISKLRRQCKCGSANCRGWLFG

| Compound | thermal stability of Clr4 on addition of SAM alone (Clr4-SET) | release of TetR-Clr4 from tetO (TetR-Clr4 at tetO; hht3-K9M cells, samples at 5, 10, and 20 minutes) | time in which most TetR-Clr4 is released from tetO (TetR-Clr4 at tetO; 30°C, ChIP-qPCR normalized to act1+) [min] |
| --- | --- | --- | --- |
| C[S+](CC[C@H](N)C(=O)[O-])C[C@H]1O[C@@H](n2cnc3c(N)ncnc32)[C@H](O)[C@@H]1O (stereo partly drawn) [SAM, S-adenosyl-methionine] | greater thermal stability of Clr4 |  |  |
| CN(C)[C@@H]1C(O)=C(C(N)=O)C(=O)[C@@]2(O)C(O)=C3C(=O)c4c(O)cccc4[C@@](C)(O)[C@H]3C[C@@H]12 [tetracycline] |  | a delay in the release of TetR-Clr4 | ≤ 5 |
